In ChEMBL document CHEMBL1145192, “Discovery of a novel class of reversible non-peptide caspase inhibitors via a structure-based approach” (J Med Chem, 2005) one finds IC50 and Ki data, which are given here for 13 molecules.

The structures appear in SMILES notation.

One experiment has as its target T1, Caspase-3 (Homo sapiens, UniProt P42574).
T1 sequence (P42574 whole entry): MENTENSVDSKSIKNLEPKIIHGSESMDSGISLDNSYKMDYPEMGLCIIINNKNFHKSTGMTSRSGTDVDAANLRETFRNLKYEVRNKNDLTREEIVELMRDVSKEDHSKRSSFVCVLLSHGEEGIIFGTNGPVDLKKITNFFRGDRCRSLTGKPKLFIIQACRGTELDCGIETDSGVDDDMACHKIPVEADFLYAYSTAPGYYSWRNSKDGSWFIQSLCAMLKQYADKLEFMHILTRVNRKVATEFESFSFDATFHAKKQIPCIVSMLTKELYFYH
The experiment is described as follows: Inhibitory concentration against caspase-3 expressed in Escherichia coli. BL21(DE3) by fluorometric assay.

The target of a further experiment is T2, Caspase-7 (Homo sapiens, UniProt P55210).
T2 sequence (P55210 whole entry): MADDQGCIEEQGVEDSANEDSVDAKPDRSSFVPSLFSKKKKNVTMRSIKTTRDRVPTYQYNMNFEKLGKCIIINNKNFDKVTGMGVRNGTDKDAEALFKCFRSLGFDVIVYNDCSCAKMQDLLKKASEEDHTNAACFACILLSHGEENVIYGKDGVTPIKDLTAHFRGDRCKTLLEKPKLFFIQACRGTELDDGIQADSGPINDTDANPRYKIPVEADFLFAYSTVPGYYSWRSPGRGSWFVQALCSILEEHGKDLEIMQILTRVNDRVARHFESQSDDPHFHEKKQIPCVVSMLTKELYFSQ
The experiment is described as follows: Inhibitory concentration against caspase-7 expressed in Escherichia coli. BL21(DE3) by fluorometric assay.

For experiment [1], the target named is T3, Caspase-8 (Homo sapiens, UniProt Q14790). The experiment is described as follows: Inhibitory concentration against caspase-8 expressed in Escherichia coli. BL21(DE3) by fluorometric assay.
Experiment [2] addresses T3, Caspase-8. The experiment is described as follows: Binding affinity against caspase-8 expressed in Escherichia coli. BL21(DE3) by fluorometric assay. The procedure, abridged: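 E. coli-expressed active caspase-8, titrated with Z-VAD-FMK, 25-50 nM, with 40 µM Ac-IETD-AFC in 10 mM phosphate buffer (pH 7.5), 10 mM NaCl. Fluorescence at ex 405 / em 505 nm, followed kinetically over 30 min at room temperature. Ki from Lineweaver-Burk double-reciprocal analysis over varied substrate concentrations, assuming competitive inhibition.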

T3 sequence (Q14790 217-374 limits assumed): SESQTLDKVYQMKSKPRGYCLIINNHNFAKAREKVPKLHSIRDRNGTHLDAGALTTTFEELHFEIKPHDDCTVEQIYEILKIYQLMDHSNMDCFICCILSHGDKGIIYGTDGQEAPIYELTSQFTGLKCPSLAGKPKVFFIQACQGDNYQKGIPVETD
T3 sequence (Q14790 385-479 limits assumed): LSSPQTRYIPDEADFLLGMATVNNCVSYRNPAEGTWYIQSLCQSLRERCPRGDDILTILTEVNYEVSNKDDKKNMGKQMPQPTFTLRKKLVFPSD

As usually defined, the IC50 is the point on the concentration scale where inhibition reaches its midpoint. A low value points to greater potency. Regarding `COc1ccc(N/C=C(\C#N)c2nc(-c3cc4cc([N+](=O)[O-])ccc4oc3=O)cs2)cc1`, at Caspase-3, the IC50 is over 1000 µM.
On to `O=C(Sc1cccs1)c1csc(C2COc3ccccc3O2)n1` (configuration not stated), for which the IC50 on Caspase-7 was over 200 µM; on Caspase-8 [1], 62 µM.
On to `O=C(c1csc(C2COc3ccccc3O2)n1)N1CCOCC1` (configuration not stated), for which the results for the IC50 against Caspase-7, against Caspase-3 and against Caspase-8 [1] were over 200 µM, 150 µM and over 200 µM, respectively.
For orientation: Ki means the dissociation constant of the complex between target and ligand, obtained from inhibition or displacement. Higher therefore signals lower affinity. With `CCOC(=O)c1csc(C2COc3ccccc3O2)n1` (configuration not stated), on Caspase-8 [2], the Ki came to 30 µM.
On to `O=C(O)c1csc(C2COc3ccccc3O2)n1` (configuration not stated), for which the figures for the IC50 at Caspase-7, against Caspase-3 and against Caspase-8 [1] were 170 µM, over 200 µM and 75 µM, respectively.
For the molecule `O=C(Oc1ccccc1)c1csc(C2COc3ccccc3O2)n1` (configuration not stated), the IC50 against Caspase-7 was over 200 µM; on Caspase-8 [1] it was 60 µM.
For the molecule `CN(C)C(=O)c1csc(C2COc3ccccc3O2)n1` (configuration not stated), the figures for the IC50 at Caspase-7, on Caspase-3 and against Caspase-8 [1] were over 200 µM, 129 µM and over 200 µM, respectively.
`CCOC(=O)c1sc(C2COc3ccccc3O2)nc1C` (configuration not stated): the IC50 at Caspase-7 and against Caspase-8 [1] was over 200 µM each time.
As for `Cc1nc(C2COc3ccccc3O2)sc1C(=O)O` (configuration not stated), the results for the IC50 at Caspase-7, against Caspase-3 and against Caspase-8 [1] were over 200 µM, 128 µM and over 200 µM, respectively.
For `O=C(Oc1ccc(Cl)cc1)c1csc(C2COc3ccccc3O2)n1` (configuration not stated), the IC50 against Caspase-7 and against Caspase-8 [1] was over 200 µM in each case.
Turning to `FC(F)(F)c1cccc(-c2csc(C3COc4ccccc4O3)n2)c1` (configuration not stated), on Caspase-8 [2], affinity was put at a Ki of 2.7 µM.
`O=C(NCc1ccco1)c1csc(C2COc3ccccc3O2)n1` (configuration not stated): the IC50 was over 200 µM against Caspase-7, 133 µM against Caspase-3 and 60 µM against Caspase-8 [1].
In turn, `CCOC(=O)c1ccc(N/C=C(\C#N)c2nc(-c3cc4cc([N+](=O)[O-])ccc4oc3=O)cs2)cc1` registered an IC50 against Caspase-3 of over 100 µM.
